Data on one compound can be found in ChEMBL document CHEMBL3526139, “Clinical pharmacokinetics, metabolism, and drug-drug interaction of carfilzomib” (Drug Metab Dispos, 2013).

Each structure is given as a SMILES string. Bounds are passed on as bounds.

For data set [1], the target named is T1, CYP3A (Homo sapiens, UniProt P08684+P20815+P24462+Q9HB55). Description: Inhibition of CYP3A in human liver microsomes assessed as substrate metabolite formation using testosterone as substrate preincubated with microsomes for 30 mins prior to substrate addition measured after 5 mins by LC-MS/MS analysis. As to conditions: probe testosterone; call rule not given here. Format: ADME. A digest of the protocol: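 HLM (16-donor pool) were preincubated 30 min with carfilzomib 0.01–10 µM before addition of midazolam or testosterone at about Km. Metabolite formation was measured by LC-MS/MS after 5 min, in duplicate, relative to 0.5% acetonitrile controls.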

The target in data set [2] is T2, Cytochrome P450 3A (Homo sapiens, UniProt P08684+P20815+Q9HB55+P24462). Description: Time-dependent inhibition of CYP3A in human liver microsomes assessed as testosterone 6-hydroxylation using testosterone as substrate by LC-MS/MS analysis in presence of NADPH. It counts as ADME. A digest of the protocol:
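Pooled HLM (16 donors) given carfilzomib 0.01–10 µM in duplicate at 37°C with a 30-min preincubation before probe substrate was added. Substrate was set near Km (testosterone Km 100 µM; midazolam Km 3.8 µM). Protein was 0.1 mg/mL, or 0.05 mg/mL with midazolam. Metabolite formation was read by LC-MS/MS after 5 min and expressed relative to 0.5% acetonitrile controls to give IC50.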
In general terms: Liver microsomes are a subcellular fraction often used to study metabolism.

The target in another data set is T3, Cytochrome P450 2C8 (Homo sapiens, UniProt P10632).
T3 sequence (P10632 whole entry): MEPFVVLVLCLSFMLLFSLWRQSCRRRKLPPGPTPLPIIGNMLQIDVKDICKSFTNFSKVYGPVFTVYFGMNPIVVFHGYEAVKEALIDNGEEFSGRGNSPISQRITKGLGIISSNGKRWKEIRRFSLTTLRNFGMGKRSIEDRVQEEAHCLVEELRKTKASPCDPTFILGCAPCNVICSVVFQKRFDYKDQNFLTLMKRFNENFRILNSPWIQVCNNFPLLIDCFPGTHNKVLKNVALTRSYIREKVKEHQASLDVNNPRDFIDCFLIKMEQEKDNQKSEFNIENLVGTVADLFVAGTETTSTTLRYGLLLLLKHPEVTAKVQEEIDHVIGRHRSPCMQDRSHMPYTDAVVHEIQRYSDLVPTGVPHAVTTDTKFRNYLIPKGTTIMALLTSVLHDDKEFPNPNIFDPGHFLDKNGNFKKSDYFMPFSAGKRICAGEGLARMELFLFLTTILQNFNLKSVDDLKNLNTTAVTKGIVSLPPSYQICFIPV
Description: Inhibition of CYP2C8 in human liver microsomes using amodiaquine as substrate after 5 mins by LC-MS/MS analysis. Format: ADME. A digest of the protocol:
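Pooled HLM from 16 donors were incubated at 37°C in duplicate with carfilzomib 0.01–10 µM and probe substrate at about its Km. Substrates were phenacetin, amodiaquine, diclofenac, S-mephenytoin, dextromethorphan, testosterone and midazolam. Protein was 0.1 mg/mL, or 0.05 mg/mL with midazolam. Reactions ran 5 min without preincubation, then were quenched with acetonitrile. Metabolites were measured by LC-MS/MS relative to 0.5% acetonitrile controls.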

A further data set addresses T4, Cytochrome P450 1A2 (Homo sapiens, UniProt P05177).
T4 sequence (P05177 whole entry): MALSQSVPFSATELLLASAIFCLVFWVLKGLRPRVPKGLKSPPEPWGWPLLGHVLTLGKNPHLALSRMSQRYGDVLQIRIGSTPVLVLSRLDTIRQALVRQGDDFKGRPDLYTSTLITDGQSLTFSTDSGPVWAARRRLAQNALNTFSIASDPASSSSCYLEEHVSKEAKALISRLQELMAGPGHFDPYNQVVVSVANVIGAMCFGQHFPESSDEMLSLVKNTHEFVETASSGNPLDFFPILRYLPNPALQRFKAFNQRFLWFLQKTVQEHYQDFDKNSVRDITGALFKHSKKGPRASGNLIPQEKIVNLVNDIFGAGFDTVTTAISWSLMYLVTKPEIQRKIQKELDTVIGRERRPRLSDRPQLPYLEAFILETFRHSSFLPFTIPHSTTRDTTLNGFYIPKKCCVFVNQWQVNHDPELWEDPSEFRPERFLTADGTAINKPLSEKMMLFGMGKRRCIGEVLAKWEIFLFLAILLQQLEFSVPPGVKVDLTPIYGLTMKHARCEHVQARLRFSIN
As to the kind of experiment: Drug metabolism in pooled human hepatocytes assessed as disapperance rate at 1 uM by LC-MS/MS analysis in presence of 30 uM CYP1A2 inhibitor furafylline. It counts as ADME, cell-based, Hepatocyte. The method in brief:
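Pooled human hepatocytes in suspension (~0.5 x 10^6 viable cells/mL) were incubated with 1 µM carfilzomib at 37°C under 5% CO2, with or without isoform-selective CYP chemical inhibitors. Reactions were quenched with acetonitrile at 0, 15, 30, 60 and 120 min. Carfilzomib was quantified by non-validated LC-MS/MS after protein precipitation.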

The next data set deals with Plasma. Description: Drug metabolism in plasma of iv dosed human patient with relapsed and refractory hematological malignancies assessed as morpholino-hPhe-Leu metabolite formation administered on days 1, 2, 8, 9, 15 and 16 of 28-day cycle over 2 to 10 mins by LC-MS/MS analysis. It counts as ADME, organism-based. As to conditions: in vivo.
The next data set relates to CYP1A2. Description: Decrease in CYP1A2 gene expression in human hepatocytes at 2.5 uM after 3 days by qPCR analysis. It counts as ADME, cell-based, Hepatocyte. The method in brief:
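Hepatocytes were treated 3 days with carfilzomib (0.1–2.5 µM) or 0.08% DMSO, renewed daily. CYP3A mRNA was measured in 3 donors and CYP1A2 mRNA in one additional donor, both by qPCR. Values are triplicate means relative to DMSO.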
Background: Real-time PCR tracks product formation cycle by cycle.

For data set [3], the target named is T2, Cytochrome P450 3A. Description: Time-dependent inhibition of CYP3A in human liver microsomes assessed as midazolam 1'-hydroxylation using midazolam as substrate measured after 25-fold diution by LC-MS/MS analysis in presence of NADPH. Format: ADME. The method in brief: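 Pooled HLM (16 donors, mixed gender) preincubated in duplicate with carfilzomib 0, 0.5, 1, 3, 5 and 8 µM plus NADPH-generating system (1 mM NADP, 5 mM glucose-6-phosphate, 1 unit/mL G6PDH) for 0–30 min. Microsomal protein in preincubation: 2.5 mg/mL (testosterone) or 1.25 mg/mL (midazolam). Aliquots then diluted 25-fold into 50 mM potassium phosphate, 3 mM MgCl2, 1 mM EDTA, pH 7.4. Residual activity measured over 5 min with testosterone 200 µM or midazolam 40 µM plus NADPH-generating mixture, 37°C. KI and kinact derived.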

In data set [4] the target is T1, CYP3A. As to the kind of experiment: Time-dependent inhibition of CYP3A in human liver microsomes assessed as midazolam 1'-hydroxylation using midazolam as substrate by LC-MS/MS analysis. Format: ADME. To be noted: probe midazolam (1'-hydroxylation). A digest of the protocol: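 Pooled HLM (16 donors, mixed sex), 37°C, duplicate. IC50: carfilzomib 0.01–10 µM preincubated 30 min, then midazolam near Km (3.8 µM) at 0.05 mg/mL protein, 5 min, LC-MS/MS, relative to 0.5% acetonitrile control. KI/kinact: 0–8 µM preincubated 0–30 min with 1.25 mg/mL HLM plus NADPH-generating system, diluted 25-fold, midazolam 40 µM for 5 min.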

As a reminder, the IC50 is the concentration at which inhibition is half-maximal. The inhibition is the drop in the measured response relative to a control, in per cent. Usually kinact stands for the rate constant of inactivation at saturating inhibitor. Take `CC(C)C[C@H](NC(=O)[C@H](CCc1ccccc1)NC(=O)CN1CCOCC1)C(=O)N[C@@H](Cc1ccccc1)C(=O)N[C@@H](CC(C)C)C(=O)[C@@]1(C)CO1` [CARFILZOMIB]: at CYP3A [1], the IC50 at 5 min was more than 0.97 µM. Moreover, the “inhibition (INH)” value at Cytochrome P450 3A [2] and on Cytochrome P450 3A [3] was “Active” throughout. Also, at Cytochrome P450 2C8, the IC50 was more than 10 µM. The Drug metabolism was 0.016 min⁻¹ at Cytochrome P450 1A2 and “metabolite_detected” in the data set on Plasma. The compound also returned an inhibition at 72 h, 2.5 µM with CYP1A2 of 40%. For the same compound, on CYP3A [4], the Ki was found to be 11 µM. Also, at CYP3A [4], the kinact is 0.00167 s⁻¹.
